Assay results as given in ChEMBL document CHEMBL4028840, “6-Nitro-2,3-dihydroimidazo[2,1-b][1,3]thiazoles: Facile synthesis and comparative appraisal against tuberculosis and neglected tropical diseases” (Bioorg Med Chem Lett, 2017).
Values after ≈ are worked out from the molar mass of the structure shown.

Columns and labels:
[1] = Cytotoxicity against human MRC5 SV2 cells after 72 hrs by resazurin dye based fluorescence assay; assay type: cell-based
Summary of the method: (§1)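 IC50 for growth inhibition of L. infantum, T. cruzi and T. brucei parasites, or for cytotoxicity toward human lung fibroblasts (MRC-5). Values are means of two or more independent experiments.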

[2] = tested on: Mycobacterium tuberculosis; test: Anti-tubercular activity against Mycobacterium tuberculosis H37Rv ATCC 27294 after 7 days under aerobic condition by microplate alamar blue assay; assay type: functional
Summary of the method: (§2)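 M. tuberculosis H37Rv MIC measured in two assays: aerobic growth by MABA and hypoxic exposure by LORA. Each value is the mean of ≥2 independent determinations.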

[3] = tested on: Trypanosoma brucei brucei; test: Anti-parasitic activity against Trypanosoma brucei brucei Squib-427 after 72 hrs by resazurin dye based fluorescence assay; assay type: functional; summary of the method: as §1
[4] = tested on: Mycobacterium tuberculosis; test: Anti-tubercular activity against Mycobacterium tuberculosis H37Rv ATCC 27294 after 10 days under hypoxic condition by low-oxygen recovery assay; assay type: functional; summary of the method: as §2
Trypanosoma cruzi = test: Anti-parasitic activity against Trypanosoma cruzi Tulahuen CL2 infected in human MRC5 cells after 7 days by chlorophenol red […]-D-galactopyranoside dye based assay; assay type: functional, cell-based; summary of the method: as §1
Vero = test: Cytotoxicity against African green monkey Vero cells after 72 hrs by MTS/PMS assay; assay type: cell-based; conditions: Chlorocebus sabaeus
Summary of the method: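 VERO mammalian cells exposed for 72 h. Cytotoxicity IC50 comes from a single test.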

Leishmania infantum = test: Anti-parasitic activity against Leishmania infantum MHOM/MA(BE)/67 amastigotes infected in mouse primary peritoneal macrophages after 5 days by giemsa staining based microscopic method; assay type: functional; summary of the method: as §1
[5] = Solubility in water at pH 7 after 15 mins by HPLC method; assay type: physicochemical; conditions: water, pH 7
Summary of the method: (§3)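 Solubility measured at 20 °C by HPLC, in water (pH 7) or 0.1 M HCl (pH 1).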

[6] = Solubility in HCl at pH 1 after 15 mins by HPLC method; assay type: physicochemical; summary of the method: as §3
[7] = Mycobacterium tuberculosis, H37Rv ATCC 27294, 168 h, read-out: MIC
[8] = Trypanosoma brucei, Squib-427, 72 h
[9] = Mycobacterium tuberculosis, H37Rv ATCC 27294, 240 h, read-out: MIC
[10] = Trypanosoma cruzi, Tulahuen CL2, MRC5, 168 h
[11] = Leishmania infantum, MHOM/MA(BE)/67, 120 h

| Compound | IC50 ([1]; Homo sapiens, MRC-5 SV2, 72 h) [µM] | MIC [2, 7] [µM] | IC50 [3, 8] [µM] | MIC [4, 9] [µM] | IC50 (Trypanosoma cruzi; [10]) [nM] | IC50 (Vero) [µM] | IC50 (Leishmania infantum; [11]) [µM] | solubility at 0.25 h [5] [µg/mL] | solubility at 0.25 h [6] [µg/mL] | IC50 (Trypanosoma cruzi) [nM] | MIC [2] [µM] | MIC [4] [µM] | IC50 [3] [µM] | IC50 ([1]; mrc5 sv2) [µM] | IC50 (Leishmania infantum) [µM] |
| --- | --- | --- | --- | --- | --- | --- | --- | --- | --- | --- | --- | --- | --- | --- | --- |
| CC1(COc2ccc(OC(F)(F)F)cc2)Cn2nc(Br)nc2S1 (stereo not given) | 42 | 24 (≈ 9.85 µg/mL) | 34 | > 128 | 6200 | 89 | > 64 | – | – | – | – | – | – | – | – |
| CC1(COc2ccc(Oc3ccccc3)cc2)Cn2cc([N+](=O)[O-])nc2S1 (stereo not given) | > 64 | 0.76 (≈ 0.291 µg/mL) | > 64 | 5.3 (≈ 2.03 µg/mL) | 140 | > 128 | > 64 | – | – | – | – | – | – | – | – |
| CC1(COc2ccc(OC(F)(F)F)cc2)Cn2nc([N+](=O)[O-])nc2[S+]1[O-] (stereo not given) | 0.74 | 9.3 (≈ 3.65 µg/mL) | 3 | 90 (≈ 35.3 µg/mL) | 1200 | 98 | 0.9 | – | – | – | – | – | – | – | – |
| O=[N+]([O-])c1cn2c(n1)OC(COc1ccc(Oc3ccccc3)cc1)C2 (stereo not given) | 19 | 0.96 (≈ 0.339 µg/mL) | > 64 | > 128 | 3100 | > 128 | 3.4 | – | – | – | – | – | – | – | – |
| CC1(COc2ccc(Oc3ccccc3)cc2)Cn2cc([N+](=O)[O-])nc2S1(=O)=O (stereo not given) | 45 | > 128 | 3.8 | > 128 | 460 | > 128 | 55 | – | – | – | – | – | – | – | – |
| CC1(COCc2ccc(OC(F)(F)F)cc2)Cn2c([N+](=O)[O-])cnc2S1 (stereo not given) | 47 | 55 (≈ 21.4 µg/mL) | 22 | 59 (≈ 23 µg/mL) | 7300 | 45 | > 64 | – | – | – | – | – | – | – | – |
| CC1(COCc2ccc(OC(F)(F)F)cc2)Cn2cc([N+](=O)[O-])nc2S1 (stereo not given) | > 64 | 0.24 (≈ 0.0934 µg/mL) | 56 | 7.9 (≈ 3.08 µg/mL) | 670 | – | 57 | 2.4 (≈ 6.16 µM) | – | – | – | – | – | – | – |
| O=[N+]([O-])c1cn2c(n1)SC(COc1ccc(OC(F)(F)F)cc1)C2 (stereo not given) | > 64 | 4.5 (≈ 1.63 µg/mL) | > 64 | 8.2 (≈ 2.96 µg/mL) | 850 | > 128 | > 64 | – | – | – | – | – | – | – | – |
| CC1(COc2ccc(N3CCC(Oc4ccc(OC(F)(F)F)cc4)CC3)cc2)Cn2cc([N+](=O)[O-])nc2S1 (stereo not given) | > 64 | 0.073 (≈ 0.0402 µg/mL) | 59 | 71 (≈ 39.1 µg/mL) | 55 | > 128 | 53 | 0.18 (≈ 0.327 µM) | 13 (≈ 23.6 µM) | – | – | – | – | – | – |
| CC1(COc2ccc(-c3ccc(C(F)(F)F)cc3)cc2)Cn2cc([N+](=O)[O-])nc2S1 (stereo not given) | > 64 | 0.12 (≈ 0.0523 µg/mL) | 52 | 46 (≈ 20 µg/mL) | 35 | > 128 | > 64 | – | – | – | – | – | – | – | – |
| CC1(COCc2ccc(OC(F)(F)F)cc2)Cn2cc([N+](=O)[O-])nc2S1(=O)=O (stereo not given) | > 64 | > 128 | > 64 | 21 (≈ 8.85 µg/mL) | 970 | – | > 64 | – | – | – | – | – | – | – | – |
| CC1(COc2ccc(OC(F)(F)F)cc2)Cn2cc([N+](=O)[O-])nc2S1(=O)=O (stereo not given) | > 64 | 14 (≈ 5.7 µg/mL) | > 64 | 15 (≈ 6.11 µg/mL) | 1800 | > 128 | > 64 | – | – | – | – | – | – | – | – |
| CC1(COCc2ccc(OC(F)(F)F)cc2)Cn2cc([N+](=O)[O-])nc2[S+]1[O-] (stereo in doubt; 18) | > 64 | – | > 64 | > 128 | 1600 | – | > 64 | – | – | – | – | – | – | – | – |
| CC1(COCc2ccc(OC(F)(F)F)cc2)Cn2cc([N+](=O)[O-])nc2[S+]1[O-] (stereo in doubt; 19) | – | > 128 | – | – | – | – | – | – | – | 3000 | – | – | – | – | – |
| CC1(COc2ccc(OC(F)(F)F)cc2)Cn2cc([N+](=O)[O-])nc2[S+]1[O-] (stereo in doubt; 37) | > 64 | – | > 64 | – | 2300 | > 128 | > 64 | – | – | – | >128 | >128 | – | – | – |
| CC1(COc2ccc(OC(F)(F)F)cc2)Cn2cc([N+](=O)[O-])nc2[S+]1[O-] (stereo in doubt; 38) | – | – | – | – | – | – | – | – | – | 1700 | 26 (≈ 10.2 µg/mL) | 58 (≈ 22.7 µg/mL) | 41 | – | – |
| CC1(COc2ccc(Oc3ccccc3)cc2)Cn2cc([N+](=O)[O-])nc2[S+]1[O-] (stereo in doubt; 39) | 53 | – | – | – | – | > 128 | 55 | – | – | 190 | – | >128 | 0.36 | – | – |
| CC1(COc2ccc(Oc3ccccc3)cc2)Cn2cc([N+](=O)[O-])nc2[S+]1[O-] (stereo in doubt; 40) | – | > 128 | – | – | – | – | – | – | – | 750 | – | 25 (≈ 9.99 µg/mL) | 0.98 | 51 | 42 |
